Bioassay records: PubChem BioAssay, The Scripps Research Institute Molecular Screening Center
Compounds with a hit are over-represented: about 1.8% of the library has one in this group of screens.
NPY-Y2 antag: NPY-Y2 (human) receptor antagonism; P49146; NPY-Y2 expressing cells, antagonist mode; inhibition, % at 2.7 µM; 0.99% of 140,000 active; AID 793; in the data active means inhibition above about 17%;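 further: 0% = vehicle with agonist challenge and 100% = reference antagonist with challenge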
Target sequence (P49146 whole entry, looked up): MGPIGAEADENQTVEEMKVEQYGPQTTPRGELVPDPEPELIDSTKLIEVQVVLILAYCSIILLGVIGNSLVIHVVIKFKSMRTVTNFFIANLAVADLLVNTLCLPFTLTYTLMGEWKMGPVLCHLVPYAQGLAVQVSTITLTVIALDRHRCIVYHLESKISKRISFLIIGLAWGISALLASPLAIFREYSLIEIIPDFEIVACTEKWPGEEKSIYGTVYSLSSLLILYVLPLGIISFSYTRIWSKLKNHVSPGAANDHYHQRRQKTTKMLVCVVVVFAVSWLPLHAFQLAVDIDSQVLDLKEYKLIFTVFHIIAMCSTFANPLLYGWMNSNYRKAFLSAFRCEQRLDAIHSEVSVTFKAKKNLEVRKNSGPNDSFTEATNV
NPY2 pot ag: human NPY-Y2 potentiation or agonism, primary screen | P49146 | cells expressing NPY-Y2, potentiator/agonist read-out | activation, % at 3.6 µM | 0.45% of 220,000 active; in the data active means activation above about 27%;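 further: cells stimulated with NPY near EC25 plus isoproterenol at EC100; 0% = vehicle plus submaximal agonist and 100% = vehicle plus saturating agonist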
NPY Y1 blocker: blocks the human neuropeptide Y Y1 receptor; inhibition, % at 3.6 µM; AID 1040; P25929; 1% of 200,000 active; HEK293-CNG Y1 cells, membrane potential fluorescence; NPY at EC95, then isoproterenol;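 active means inhibition above the campaign mean inhibition of all tested compounds plus 3 SD, cut at about 20% in these data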;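 further: 0% = DMSO wells given NPY plus isoproterenol and 100% = isoproterenol alone without NPY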
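Material: HEK293 cells with Y1 receptor plus CNG channel; times: compound incubation 1 h at room temperature, readout 45 min post-stimulation; signal: fluorescence, membrane potential probe; read-out basis: fluorescence ratio normalized to % inhibition between controls; benchmarks: full-block control isoproterenol-only wells, zero-block control NPY plus isoproterenol wells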
NPY-Y1 PAM-ag: human NPY-Y1 potentiation or agonism, primary screen; P25929; NPY-Y1 expressing cells, potentiator/agonist activation; activation, % at 3.6 µM; 0.37% of 220,000 active; AID 1304; in the data active means activation above about 33%, passing the limit was not always enough;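 further: cells stimulated with NPY at EC10 then isoproterenol at EC100; 0% = low agonist plus stimulus and 100% = saturating agonist plus stimulus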
* marks the source's active call; other numbers are inactive results; nt = no result shown.

SMILES	NPY-Y2 antag	NPY2 pot ag	NPY Y1 blocker	NPY-Y1 PAM-ag
CCOC(=O)N1CCN(CC(O)COc2ccccc2C(C)(C)C)CC1 (stereo not given)	2	72*	-12	71*
O=C(NC1CCCCC1)C(c1ccc(F)cc1)N(Cc1ccco1)C(=O)Cn1nnc2ccccc21 (stereo not given)	36*	1	23*	-17
COc1ccc(NC(=S)NNC(=S)Nc2cccc(C(F)(F)F)c2)cc1	nt	27	nt	43*
COc1ccc(/C=C(\C#N)c2n[nH]c(Cn3cncn3)n2)cc1	nt	-12	1	-9
CC(/C=C/c1ccccc1)=N\NC(=O)Cn1nc(C)cc1C	-1	10	1	7
Cc1cc(C)n2c(=O)c3ccc(Cl)cc3nc2c1C#N	nt	5	3	7
O=C(Cn1nnc(-c2ccccc2)n1)NNC(=O)c1ccco1	nt	3	5	-9
O=C(/C=C/c1ccco1)Nc1ccccc1C(=O)Nc1cccc(C(=O)O)c1	nt	43*	nt	48*
Cc1sc2nc(SCC(=O)C(C)(C)C)n(Cc3ccco3)c(=O)c2c1C	18*	-8	29*	-20
Cc1[nH]c2c(C)cccc2c1CCNC(=O)c1ccc2c(c1[N+](=O)[O-])C(=O)c1ccccc1C2=O	-6	59*	-22	68*
CC(C)(C)C1=CC=C(C(C)(C)C)C(=O)C1=O	nt	-17	nt	-29
CC(C)(C)NC(=O)Cn1c(Cl)nc2ccccc21	nt	-6	-1	6
Nc1c(S(=O)(=O)c2cccs2)c2nc3ccccc3nc2n1/N=C/c1cccc(O)c1	-1	24	-9	23
CC(C)(CO)NCC(O)COc1ccc2c(c1)CCC2 (stereo not given)	3	88*	-13	101*
C=CCc1ccccc1OCC(O)CN1CCN(CCN2C(=O)c3cccc4cccc(c34)C2=O)CC1 (stereo not given)	3	45*	-6	54*
Cc1cc(-c2onc(C)c2C(=O)Nc2ccc(C(F)(F)F)cc2)no1	nt	-15	nt	1
Nc1nc(-c2ccccc2)c(N=Nc2ccccc2Cl)s1	-14	79*	-27	95*
OCCCNc1nc(-c2ccccc2)nc2c1oc1ccccc12	nt	16	nt	7
COc1ccc2c(c1OC)C(=O)N1c3ccccc3C(=O)N(c3ccc(F)cc3)C21 (stereo not given)	16	-8	52*	-14
N=c1c2c(-c3ccccc3)c(-c3ccccc3)n(Cc3ccccc3)c2ncn1CCCn1ccnc1	49*	17	92*	-40
CCNC(=O)NC(=O)C(C)OC(=O)CCCSc1nc2ccccc2s1 (stereo not given)	5	-14	4	-22
CC(=O)OCCNc1cc(N2CCN(C)CC2)c2noc3c2c1C(=O)c1ccccc1-3	-5	33*	-6	49*
N#Cc1ccc(CSc2nnc(Cc3cccs3)n2Cc2ccco2)cc1	17	-23	23*	-34
CC(C)CC(=O)NC(=S)N1CCN(c2ccc([N+](=O)[O-])cc2Cl)CC1	0	-6	2	-3
Cc1cccc(C)c1NC(=O)CN(C)C(C)C(=O)Nc1ccccc1-c1ccccc1 (stereo not given)	nt	-4	8	-20
SMILES	NPY-Y2 antag	NPY2 pot ag	NPY Y1 blocker	NPY-Y1 PAM-ag
CCOC(=O)C1CCCN(C(=O)c2cnn3c(C(F)F)cc(-c4ccc(C)cc4)nc23)C1 (stereo not given)	26*	-1	30*	-33
Cc1cccc(C(=O)Nc2ccc(NC(=O)Cc3ccc(Cl)cc3)cc2)c1	2	-1	6	-9
Cc1ccc(C(=O)Nc2ccnc(-c3ccncc3)n2)cc1	nt	-2	1	-3
CCCN(CCC)C1=CC(=[N+]2CCCC2)CC(C)(C)C1	24*	16	34*	-21
Cc1ccc(C(C(=O)NC(C)(C)C)N(Cc2ccco2)C(=O)Cn2nnc(-c3cccs3)n2)cc1 (stereo not given)	34*	-42	20*	-132
N#C/C(=C\c1c(N2CCCCC2)nc2ccccn2c1=O)S(=O)(=O)c1ccccc1	nt	13	nt	32
Cc1cc(Cl)n2c(nc3cc(F)c(F)cc32)c1C#N	nt	-2	22*	-26
CCC(=O)N(Cc1c(C)nn(-c2ccccc2)c1Cl)c1ccc(Cl)cc1	19*	-11	29*	-14
CCC(CO)NCC(O)COCc1ccc2c(c1)OCO2 (stereo not given)	nt	-9	0	-18
CCOC(=O)/C(C#N)=C\c1cc(OC)c(OC)cc1[N+](=O)[O-]	nt	0	-3	-6
